In ChEMBL document CHEMBL2401625, “Synthesis and evaluation of pharmacological properties of some new xanthone derivatives with piperazine moiety” (Bioorg Med Chem Lett, 2013):
Active and inactive are the calls of the source. The calls are words filed in the database; no cut-off is given here.

Tests used:
[1] = target: 5-hydroxytryptamine receptor 7 (Homo sapiens, UniProt P34969); assay: Displacement of [3H]5-CT from human 5HT7b receptor expressed in HEK293 cells after 1 hr; type: cell-based
[2] = target: T1, Adrenergic receptor alpha-1 (Rattus norvegicus, UniProt P15823+P23944+P43140); assay: Displacement of [3H]prazosin from alpha1-adrenergic receptor in rat cerebral cortex after 30 mins by scintillation counting; type: tissue-based
T1 sequence (P15823 whole entry): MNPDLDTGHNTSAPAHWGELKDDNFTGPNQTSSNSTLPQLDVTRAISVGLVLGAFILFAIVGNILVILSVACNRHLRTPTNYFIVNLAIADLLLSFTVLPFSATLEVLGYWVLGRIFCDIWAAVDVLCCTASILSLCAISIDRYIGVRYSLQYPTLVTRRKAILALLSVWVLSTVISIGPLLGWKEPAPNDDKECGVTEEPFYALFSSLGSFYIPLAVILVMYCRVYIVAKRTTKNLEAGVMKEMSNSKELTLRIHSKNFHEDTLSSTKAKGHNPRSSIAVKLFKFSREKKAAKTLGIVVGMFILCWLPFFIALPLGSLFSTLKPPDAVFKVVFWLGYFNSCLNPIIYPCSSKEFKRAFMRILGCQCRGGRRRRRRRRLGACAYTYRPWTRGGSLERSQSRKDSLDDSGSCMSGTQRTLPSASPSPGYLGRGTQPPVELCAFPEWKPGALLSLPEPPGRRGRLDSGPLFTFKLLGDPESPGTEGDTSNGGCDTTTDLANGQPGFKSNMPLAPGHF
T1 sequence (P23944 whole entry): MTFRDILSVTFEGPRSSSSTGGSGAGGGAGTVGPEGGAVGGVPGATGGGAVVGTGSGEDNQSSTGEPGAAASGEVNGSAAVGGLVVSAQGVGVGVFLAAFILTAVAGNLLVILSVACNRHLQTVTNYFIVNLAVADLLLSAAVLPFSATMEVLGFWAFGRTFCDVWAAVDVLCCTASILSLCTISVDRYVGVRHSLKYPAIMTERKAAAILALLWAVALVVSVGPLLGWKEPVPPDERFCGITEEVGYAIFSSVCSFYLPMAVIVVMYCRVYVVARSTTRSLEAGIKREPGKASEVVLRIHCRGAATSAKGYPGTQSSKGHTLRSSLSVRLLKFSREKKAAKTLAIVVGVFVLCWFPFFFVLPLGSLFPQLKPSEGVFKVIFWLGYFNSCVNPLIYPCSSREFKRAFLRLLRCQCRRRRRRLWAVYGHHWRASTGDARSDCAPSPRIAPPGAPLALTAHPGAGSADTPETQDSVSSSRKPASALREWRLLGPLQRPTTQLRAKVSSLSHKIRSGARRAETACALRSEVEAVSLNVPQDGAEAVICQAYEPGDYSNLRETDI
T1 sequence (P43140 whole entry): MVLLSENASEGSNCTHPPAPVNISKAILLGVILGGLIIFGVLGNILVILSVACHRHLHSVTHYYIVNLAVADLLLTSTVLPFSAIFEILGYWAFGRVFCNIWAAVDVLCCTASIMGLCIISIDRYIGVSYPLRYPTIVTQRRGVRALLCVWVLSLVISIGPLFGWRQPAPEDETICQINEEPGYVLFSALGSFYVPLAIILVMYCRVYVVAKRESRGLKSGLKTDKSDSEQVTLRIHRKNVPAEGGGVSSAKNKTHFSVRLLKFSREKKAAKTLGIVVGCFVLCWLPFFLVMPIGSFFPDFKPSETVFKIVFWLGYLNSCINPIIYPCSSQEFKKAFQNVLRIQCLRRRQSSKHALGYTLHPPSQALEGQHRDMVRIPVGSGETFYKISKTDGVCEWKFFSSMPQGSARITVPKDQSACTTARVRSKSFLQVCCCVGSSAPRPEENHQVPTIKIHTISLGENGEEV
Outline: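 Radioligand binding on rat brain tissue membranes, run in 96-well format. [3H]prazosin was used for α1 (n = 2) and [3H]CGP-12177 for β1 (n = 2). Ki was calculated by the Cheng–Prusoff equation.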

Mus musculus [3] = assay: Anticonvulsant activity in CF1 mouse assessed as protection against subcutaneous metrazole-induced seizures at 100 mg/kg, ip after 4 hrs; type: functional, organism-based; design: dose 100 mg/kg
Outline: (§1)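 Mice given compound i.p. at 30, 100 or 300 mg/kg and tested 0.5 or 4 h after dosing. Seizures were induced by maximal electroshock (MES) or subcutaneous metrazole (ScMet). Prevention of seizures counts as protection. Result is recorded as number of animals protected over number tested.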

Rattus norvegicus [4] = assay: Neurotoxicity in Sprague-Dawley rat assessed as minimal motor impairment at 30 mg/kg, po after 0.25 hrs by rotorod test; conditions: in vivo
Mus musculus [5] = assay: Neurotoxicity in CF1 mouse assessed as minimal motor impairment at 300 mg/kg, ip after 0.5 hrs by rotorod test; type: toxicity, organism-based; design: dose 300 mg/kg, route intraperitoneal; conditions: in vivo
Outline: (§2)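 Rotarod neurotoxicity screen in mice dosed i.p. at 30, 100 or 300 mg/kg, read 0.5 or 4 h after dosing. The animal must stay on a rod rotating at 6 rpm without falling, measured 3 times within 1 min. A fall counts as minimal motor impairment. Result is recorded as impaired animals over animals used.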

Rattus norvegicus [6] = organism: Rattus norvegicus; assay: Displacement of [3H]CGP-12177 from beta1-adrenergic receptor in rat cerebral cortex at 50 uM after 60 mins by scintillation counting; type: tissue-based
Rattus norvegicus [7] = assay: Anticonvulsant activity in Sprague-Dawley rat assessed as protection against maximal electroshock-induced seizures at 30 mg/kg, po after 2 hrs; type: functional, organism-based; design: dose 30 mg/kg
Outline: (§3)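 Rats dosed orally at 30 mg/kg and tested in MES at several time points after dosing. Protection means seizures were prevented. Result is recorded as number of animals protected over number tested.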

Mus musculus [8] = assay: Neurotoxicity in CF1 mouse assessed as minimal motor impairment at 100 mg/kg, ip after 4 hrs by rotorod test; type: toxicity, organism-based; design: dose 100 mg/kg, route intraperitoneal; conditions: in vivo; outline: as §2
Rattus norvegicus [9] = assay: Neurotoxicity in Sprague-Dawley rat assessed as minimal motor impairment at 30 mg/kg, po after 2 hrs by rotorod test; conditions: in vivo
Mus musculus [10] = assay: Anticonvulsant activity in CF1 mouse assessed as protection against subcutaneous metrazole-induced seizures at 30 mg/kg, ip after 0.5 hrs; type: functional, organism-based; design: dose 30 mg/kg; outline: as §1
Mus musculus [11] = assay: Anticonvulsant activity in CF1 mouse assessed as protection against maximal electroshock-induced seizures at 100 mg/kg, ip after 4 hrs; type: functional, organism-based; design: dose 100 mg/kg; outline: as §1
Mus musculus [12] = assay: Anticonvulsant activity in CF1 mouse assessed as protection against maximal electroshock-induced seizures at 30 mg/kg, ip after 0.5 hrs; type: functional, organism-based; design: dose 30 mg/kg; outline: as §1
Rattus norvegicus [13] = assay: Anticonvulsant activity in Sprague-Dawley rat assessed as protection against maximal electroshock-induced seizures at 30 mg/kg, po after 4 hrs; type: functional, organism-based; design: dose 30 mg/kg; outline: as §3
Rattus norvegicus [14] = assay: Neurotoxicity in Sprague-Dawley rat assessed as minimal motor impairment at 30 mg/kg, po after 1 hr by rotorod test; conditions: in vivo
Mus musculus [15] = assay: Neurotoxicity in CF1 mouse assessed as minimal motor impairment at 30 mg/kg, ip after 4 hrs by rotorod test; type: toxicity, organism-based; design: dose 30 mg/kg, route intraperitoneal; conditions: in vivo; outline: as §2
Mus musculus [16] = assay: Anticonvulsant activity in CF1 mouse assessed as protection against subcutaneous metrazole-induced seizures at 100 mg/kg, ip after 0.5 hrs; type: functional, organism-based; design: dose 100 mg/kg; outline: as §1
Rattus norvegicus [17] = assay: Neurotoxicity in Sprague-Dawley rat assessed as minimal motor impairment at 30 mg/kg, po after 0.5 hrs by rotorod test; conditions: in vivo

5-hydroxytryptamine receptor 7, sequence (P34969 whole entry): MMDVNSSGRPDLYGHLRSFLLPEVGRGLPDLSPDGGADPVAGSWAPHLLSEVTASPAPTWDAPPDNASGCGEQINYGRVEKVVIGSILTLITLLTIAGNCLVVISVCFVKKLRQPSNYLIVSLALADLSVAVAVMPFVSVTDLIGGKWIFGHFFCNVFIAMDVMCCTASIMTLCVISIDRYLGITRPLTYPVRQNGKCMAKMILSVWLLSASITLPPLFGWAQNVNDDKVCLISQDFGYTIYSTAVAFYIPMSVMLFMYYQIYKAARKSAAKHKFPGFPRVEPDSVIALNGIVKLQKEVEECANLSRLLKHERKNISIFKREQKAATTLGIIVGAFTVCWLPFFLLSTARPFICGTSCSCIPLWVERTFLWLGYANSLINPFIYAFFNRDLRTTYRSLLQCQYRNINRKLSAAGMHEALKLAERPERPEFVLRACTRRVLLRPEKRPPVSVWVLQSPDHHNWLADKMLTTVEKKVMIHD

## Cl.Cl.Cl.O=c1c2ccc(Cl)cc2oc2c(CN3CCN(CCO)CC3)cccc12
[1]
  Ki: 17.4 µM
[2]
  Ki: 3.93 µM
Mus musculus [3]
  Activity: inactive
Rattus norvegicus [4]
  Activity: Non-toxic
Mus musculus [5]
  Activity: Toxic
Rattus norvegicus [6]
  inhibition: inactive
Rattus norvegicus [7]
  Activity: inactive
Mus musculus [8]
  Activity: Non-toxic
Rattus norvegicus [9]
  Activity: Non-toxic
Mus musculus [10]
  Activity: inactive
Mus musculus [11]
  Activity: inactive
Mus musculus [12]
  Activity: inactive
Rattus norvegicus [13]
  Activity: Active
Rattus norvegicus [14]
  Activity: Non-toxic
Mus musculus [15]
  Activity: Non-toxic
Mus musculus [16]
  Activity: inactive
Rattus norvegicus [17]
  Activity: Non-toxic
